Measurements as given in article PMC4729448 (Molecular cancer therapeutics, 2013).
pIC50: −log10 of the molar value.

Legend:
[1] = oral administration, published literature ref 1, 10-12; cited from earlier work
OE33 cells [2] = assay: Phase-contrast cellular morphology of OE33 cells; type: cell-based; settings: 48 h
[3] = system: microtubule network in OE33 cells; assay: Anti-α-Tubulin immunofluorescence of microtubule network in OE33 cells; type: cell-based; settings: 48 h
OE33 cells [4] = assay: Crystal violet cell proliferation assay; type: cell-based; settings: for pIC50: Homo sapiens, OE33, 48 h, read-out: IC50, OE33 cell proliferation/viability
OE33 xenograft tumors = assay: OE33 tumor xenograft in athymic nude mice; type: in vivo, athymic nude mice (BALB/c-nu/nu); settings: 12 days; for effect on growth of established OE33 xenograft tumors: 75 mg/kg/day orogastric
[5] = Pharmacokinetic analysis in cannulated rat model; type: in vivo, Sprague Dawley rats; settings: for observable effects in the animals following dosing: rat pharmacokinetic studies
In short: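 Fasted male Sprague Dawley rats fitted with carotid artery and jugular and/or femoral vein catheters. Dosed iv or orally with 0.2 micron-filtered solutions; automated sampling allowed both routes in the same animal. Plasma separated by centrifugation and stored at -80 °C. Prodrug, 2-ME2 and metabolites quantified by LC-MS/MS against deuterated internal standards. Parameters from non-parametric analysis; animals observed after dosing.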

[6] = system: microtubule distribution in OE33-tumor xenografts; assay: Anti-α-Tubulin immunofluorescence of OE33 tumor xenograft sections; type: in vivo, athymic nude mice (BALB/c-nu/nu); settings: treated OE33-tumor xenograft sections vs untreated
[7] = Dissolution in sterile water; type: physicochemical
[8] = Sprague-Dawley, rat, plasma, iv, 5.21 mg/kg

AUC(0-t) [5, 8]	Cmax [5, 8]	half-life [5, 8]	SMILES	serum bioavailability [1]	alteration of cellular morphology compared to 2-ME2-PD1 (OE33 cells [2]; 2.5 μM or 5 μM)	microtubule disruption ([3]; 5 μM)	pIC50 (OE33 cells [4])	effect on growth of established OE33 xenograft tumors (OE33 xenograft tumors)	observable effects in the animals following dosing [5]	alteration of cellular morphology (OE33 cells [2]; 2.5 μM)	alteration of cellular morphology (OE33 cells [2]; 5 μM)	microtubule distribution and cellular morphology in tumor xenografts [6]	solubility in sterile water [7]	microtubule disruption ([3]; 2.5 μM)	IC50 fold higher than 2-ME2 (OE33 cells [4]; OE33 viability, 48 h)	reduction in tumor volume relative to the control group (OE33 xenograft tumors; oral 75 mg/kg/d)
321 ng·h/mL	1220 ng/mL	59 min	COc1cc2c(cc1O)CC[C@@H]1[C@@H]2CC[C@]2(C)[C@@H](O)CC[C@@H]12 [2-ME2, 2-Methoxyestradiol]	1 - 2%	much more drastic	totally disrupted	~5.22	inconsistent	no observable effects							
			COc1cc2c(cc1OCOP(=O)([O-])[O-])CC[C@@H]1[C@@H]2CC[C@]2(C)[C@@H](OC(C)=O)CC[C@@H]12.[Na+].[Na+] [2-ME2-PD1, disodium (((8R,9S,13S,14S,17S)-17-acetoxy-2-methoxy-13-methyl-7,8,9,11,12,13,14,15,16,17-decahydro-6H-cyclopenta[a]phenanthren-3-yl)oxy)methyl phosphate]			significantly disrupted	~4.77	inhibited the growth	no observable effects	mild to no alterations	atrophy	striking alteration in microtubule distribution	readily dissolves in sterile water	not very prominent	~3 fold	60 ± 5%
